Reference: ChEMBL document CHEMBL1148717, “Design, synthesis, and biological evaluation of Plasmodium falciparum lactate dehydrogenase inhibitors” (J Med Chem, 2007)

Assays:
[1] = target: T1, Malate dehydrogenase, mitochondrial (Sus scrofa, UniProt P00346); assay: Inhibition of pig heart mitochondrial MDH
T1 sequence (P00346 whole entry): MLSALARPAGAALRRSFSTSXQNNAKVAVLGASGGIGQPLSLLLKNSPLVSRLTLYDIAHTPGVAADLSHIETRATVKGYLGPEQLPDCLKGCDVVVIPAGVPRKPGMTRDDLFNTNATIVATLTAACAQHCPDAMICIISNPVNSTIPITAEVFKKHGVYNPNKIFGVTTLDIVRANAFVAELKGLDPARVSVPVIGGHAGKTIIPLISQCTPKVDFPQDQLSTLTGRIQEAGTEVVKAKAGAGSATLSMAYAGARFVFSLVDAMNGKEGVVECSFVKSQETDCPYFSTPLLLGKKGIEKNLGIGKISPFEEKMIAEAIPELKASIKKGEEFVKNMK
Method in brief: (§1)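 Recombinant P. falciparum LDH and MDH, bovine heart LDH, and porcine heart mitochondrial and cytosolic MDH were each assayed in 50 mM potassium phosphate (pH 7.0) with 200 µM pyruvate. Reactions were started with 250 µM NADH, and the fall in A340 was followed for 5 min at 25 °C. Compounds were first screened at 50 and 100 µg/mL. Those giving over 50% inhibition at 50 µg/mL were retested for IC50.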

Malate dehydrogenase = target: T2, Malate dehydrogenase (Plasmodium falciparum, UniProt Q6VVP7); assay: Inhibition of Plasmodium falciparum MDH; method in brief: as §1
T2 sequence (Q6VVP7 whole entry): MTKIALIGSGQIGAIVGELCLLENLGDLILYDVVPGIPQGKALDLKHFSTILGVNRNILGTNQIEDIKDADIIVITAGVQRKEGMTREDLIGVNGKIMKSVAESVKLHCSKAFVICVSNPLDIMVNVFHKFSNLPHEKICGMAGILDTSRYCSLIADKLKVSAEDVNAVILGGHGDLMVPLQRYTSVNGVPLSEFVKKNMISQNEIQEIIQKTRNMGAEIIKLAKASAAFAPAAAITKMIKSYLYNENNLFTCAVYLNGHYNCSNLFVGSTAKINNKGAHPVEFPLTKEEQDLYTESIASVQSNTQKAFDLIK

Lactate dehydrogenase = Lactate dehydrogenase (Plasmodium falciparum, UniProt Q0PJ46); assay: Inhibition of Plasmodium falciparum LDH; method in brief: as §1
Chain of Lactate dehydrogenase (Q0PJ46 whole entry): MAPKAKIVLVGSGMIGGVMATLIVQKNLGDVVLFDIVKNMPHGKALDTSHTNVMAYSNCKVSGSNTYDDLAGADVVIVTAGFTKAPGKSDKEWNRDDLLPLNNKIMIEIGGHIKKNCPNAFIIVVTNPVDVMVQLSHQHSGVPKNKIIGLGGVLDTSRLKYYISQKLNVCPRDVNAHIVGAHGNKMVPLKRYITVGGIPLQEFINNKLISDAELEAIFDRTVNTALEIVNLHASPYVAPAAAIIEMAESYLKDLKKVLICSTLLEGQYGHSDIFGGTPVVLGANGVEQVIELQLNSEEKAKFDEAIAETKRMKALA

[2] = target: T3, Malate dehydrogenase, cytoplasmic (Sus scrofa, UniProt P11708); assay: Inhibition of pig cytosolic MDH; method in brief: as §1
T3 sequence (P11708 whole entry): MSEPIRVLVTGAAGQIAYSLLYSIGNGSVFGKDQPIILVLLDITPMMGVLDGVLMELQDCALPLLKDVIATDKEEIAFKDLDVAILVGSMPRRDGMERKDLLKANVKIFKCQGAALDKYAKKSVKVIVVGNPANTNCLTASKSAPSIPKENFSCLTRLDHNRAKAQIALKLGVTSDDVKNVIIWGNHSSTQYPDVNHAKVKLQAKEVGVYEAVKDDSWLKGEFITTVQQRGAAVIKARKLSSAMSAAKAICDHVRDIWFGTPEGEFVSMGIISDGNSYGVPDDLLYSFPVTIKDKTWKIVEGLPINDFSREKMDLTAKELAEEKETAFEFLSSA

[3] = Inhibition of bovine heart LDH; parameters: species or system Bos taurus
[4] = Selectivity for Plasmodium falciparum LDH over bovine heart LDH

Structure (SMILES)	IC50 [1] [µM]	IC50 (Malate dehydrogenase; read-out: IC50) [µM]	IC50 (Lactate dehydrogenase; read-out: IC50) [µM]	IC50 [2]	IC50 ([3]; read-out: IC50) [µM]	IC50 ([2]; read-out: IC50) [µM]	Ratio IC50 [4]	IC50 [3]	IC50 (Malate dehydrogenase)	IC50 (Lactate dehydrogenase)
COc1ccc(CNC(=O)c2cc(=O)c3c(O)cc(OCCc4ccc(NC(=O)C(=O)O)c(OC)c4)cc3o2)cc1	0.39	2.66	1.75	–	11.4	6.31	–	–	–	–
COc1cc(COc2cc(O)c3c(=O)cc(C(=O)O)oc3c2)ccc1NC(=O)C(=O)O	64	48.3	87.3	–	–	> 232	–	–	–	–
COc1ccc(CNC(=O)c2cc(=O)c3c(O)cc(OCCc4ccc(NC(=O)C(=O)O)c(C#N)c4)cc3o2)cc1	5.91	86.9	8.25	–	> 179	10.9	22	–	–	–
Cc1cc2c(C(C)C)c(O)c(O)c(C=O)c2c(O)c1-c1c(C)cc2c(C(C)C)c(O)c(O)c(C=O)c2c1O [GOSSYPOL]	2.8	2.03	2.64	–	9.54	5.8	–	–	–	–
NC(=O)C(=O)O [OXAMATE]	> 2000	> 2000	92.5	–	–	> 2000	–	–	–	–

Further lines, results first:

IC50 [1] [µM]	IC50 (Malate dehydrogenase; read-out: IC50) [µM]	IC50 (Lactate dehydrogenase; read-out: IC50) [µM]	IC50 [2]	IC50 ([3]; read-out: IC50) [µM]	IC50 ([2]; read-out: IC50) [µM]	Ratio IC50 [4]	IC50 [3]	IC50 (Malate dehydrogenase)	IC50 (Lactate dehydrogenase)	Structure (SMILES)
96.7	> 241	> 241	Not Active	–	–	–	–	–	–	O=C(O)C(=O)Nc1ccc(CCOc2cc(O)c3c(=O)cc(C(=O)O)oc3c2)cc1
2.72	6.76	3.13	–	> 187	4.88	59	–	–	–	COc1ccc(CNC(=O)c2cc(=O)c3c(O)cc(OCCc4ccc(NC(=O)C(=O)O)cc4)cc3o2)cc1
> 225	> 225	191	Not Active	–	–	–	–	–	–	COc1cc(CCOc2cc(O)c3c(=O)cc(C(=O)O)oc3c2)ccc1NC(=O)C(=O)O
17.1	–	–	–	–	13.6	–	Not Active	Not Active	Not Active	N#Cc1cc(CCOc2cc(O)c3c(=O)cc(C(=O)O)oc3c2)ccc1NC(=O)C(=O)O
